# In ChEMBL document CHEMBL4312027, “Synthesis, characterization, and biological activity of a triphenylphosphonium-containing imidazolium salt against select bladder cancer cell lines” (Eur J Med Chem, 2020):
# The source made the active and inactive calls. The calls are words filed in the database; no cut-off is given here.
# Tests used:
# RT-4 [1] = experiment: Growth inhibition of human RT4 cells at 500 uM by Celltiter-Glo luminescent cell viability assay; assay type: functional, cell-based; settings: TDE = time-dependent effect
# How it was run: (§1)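 Cells seeded 10000/well, 24 h, then exposed in ATCC-recommended medium to 62.5–2000 μM (two-fold steps) or vehicle for the set time (5–60 min), then normal medium. After 24 h, plates equilibrated 30 min at room temperature, CellTiter-Glo added, 2 min at room temperature, luminescence read. Survival relative to vehicle control; quadruplicate.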
# RT-4 [2] = experiment: Growth inhibition of human RT4 cells at 250 uM measured after 5 to 60 mins by Celltiter-Glo luminescent cell viability assay; assay type: functional, cell-based; how it was run: as §1
# RT-112 [3] = experiment: Growth inhibition of human RT112 cells at 1000 uM measured after 5 mins by Celltiter-Glo luminescent cell viability assay; assay type: functional, cell-based; how it was run: as §1
# RT-112 [4] = experiment: Growth inhibition of human RT112 cells at 500 uM measured after 1 hr by Celltiter-Glo luminescent cell viability assay relative to control; assay type: functional; settings: RT-112, 1 h, read-out: GI; how it was run: as §1
# RT-112 [5] = experiment: Growth inhibition of human RT112 cells at 250 uM measured after 5 to 60 mins by Celltiter-Glo luminescent cell viability assay; assay type: functional, cell-based
# RT-112 [6] = experiment: Growth inhibition of human RT112 cells measured after 1 hr by Celltiter-Glo luminescent cell viability assay; assay type: functional; settings: RT-112, 1 h; how it was run: as §1
# RT-4 [7] = experiment: Growth inhibition of human RT4 cells at 1000 uM measured after 15 to 60 mins by Celltiter-Glo luminescent cell viability assay relative to control; assay type: functional; settings: read-out: GI; how it was run: as §1
# EKVX = experiment: Growth inhibition of human EKVX cells assessed as growth percent at 10 uM incubated for 48 hrs by sulforhodamine B assay relative to control; assay type: functional; settings: read-out: Activity
# NCI-H23 = experiment: Growth inhibition of human NCI-H23 cells assessed as growth percent at 10 uM incubated for 48 hrs by sulforhodamine B assay relative to control; assay type: functional; settings: NCI-H23, 48 h, read-out: Activity
# SW-620 = experiment: Growth inhibition of human SW620 cells assessed as growth percent at 10 uM incubated for 48 hrs by sulforhodamine B assay relative to control; assay type: functional; settings: SW-620, 48 h, read-out: Activity
# SNB-75 = experiment: Growth inhibition of human SNB75 cells assessed as growth percent at 10 uM incubated for 48 hrs by sulforhodamine B assay relative to control; assay type: functional; settings: SNB-75, 48 h, read-out: Activity
# MDA-MB-435 = experiment: Growth inhibition of human MDA-MB-435 cells assessed as growth percent at 10 uM incubated for 48 hrs by sulforhodamine B assay relative to control; assay type: functional; settings: MDA-MB-435, 48 h, read-out: Activity
# SK-MEL-2 = experiment: Growth inhibition of human SK-MEL-2 cells assessed as growth percent at 10 uM incubated for 48 hrs by sulforhodamine B assay relative to control; assay type: functional; settings: SK-MEL-2, 48 h, read-out: Activity
# UACC-257 = experiment: Growth inhibition of human UACC257 cells assessed as growth percent at 10 uM incubated for 48 hrs by sulforhodamine B assay relative to control; assay type: functional; settings: UACC-257, 48 h, read-out: Activity
# OVCAR-3 = experiment: Growth inhibition of human OVCAR3 cells assessed as growth percent at 10 uM incubated for 48 hrs by sulforhodamine B assay relative to control; assay type: functional; settings: OVCAR-3, 48 h, read-out: Activity
# SK-OV-3 = experiment: Growth inhibition of human SKOV3 cells assessed as growth percent at 10 uM incubated for 48 hrs by sulforhodamine B assay relative to control; assay type: functional; settings: SK-OV-3, 48 h, read-out: Activity
# 786-0 = experiment: Growth inhibition of human 786-0 cells assessed as growth percent at 10 uM incubated for 48 hrs by sulforhodamine B assay relative to control; assay type: functional; settings: 786-0, 48 h, read-out: Activity
# ACHN = experiment: Growth inhibition of human ACHN cells assessed as growth percent at 10 uM incubated for 48 hrs by sulforhodamine B assay relative to control; assay type: functional; settings: read-out: Activity
# SN12C = experiment: Growth inhibition of human SN12C cells assessed as growth percent at 10 uM incubated for 48 hrs by sulforhodamine B assay relative to control; assay type: functional; settings: read-out: Activity
# MCF7 = experiment: Growth inhibition of human MCF7 cells assessed as growth percent at 10 uM incubated for 48 hrs by sulforhodamine B assay relative to control; assay type: functional; settings: MCF7, 48 h, read-out: Activity
# BT-549 = experiment: Growth inhibition of human BT549 cells assessed as growth percent at 10 uM incubated for 48 hrs by sulforhodamine B assay relative to control; assay type: functional; settings: BT-549, 48 h, read-out: Activity
# T47D = experiment: Growth inhibition of human T47D cells assessed as growth percent at 10 uM incubated for 48 hrs by sulforhodamine B assay relative to control; assay type: functional; settings: read-out: Activity
# MDA-MB-468 = experiment: Growth inhibition of human MDA-MB-468 cells assessed as growth percent at 10 uM incubated for 48 hrs by sulforhodamine B assay relative to control; assay type: functional; settings: MDA-MB-468, 48 h, read-out: Activity
# UMUC3 = experiment: Anticlonogenic activity against human UM-UC-3 cells assessed as no colony formation at 250 to 500 uM incubated for 1 hr measured after culturing in normal medium for 10 days by crystal violet staining assay; assay type: functional, cell-based
# How it was run: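 Cells seeded at 500/well, treated 24 h later with 250 or 500 μM drug or vehicle for 1 h. Cells were then grown in normal media for 10 days, stained with 0.5% crystal violet in 20% MeOH/water at 4 °C for 5 min, washed, dried and imaged. Run in triplicate.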
# RT-112 [8] = experiment: Induction of mitochondrial membrane depolarization in human RT112 cells at 200 uM measured after 1 hr by JC-1 staining based confocal microscopy; assay type: functional, cell-based
# How it was run: (§2)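 RT112 cells, 200000 per glass-bottom dish, plated overnight. Exposed to 200 μM for 45 min, then JC-1 added (final 10 μg/mL) for 15 min. Confocal live imaging, excitation 485 nm, emission 530 and 590 nm, every 15 min for 6 h. Red punctate staining taken as polarized mitochondria, green as depolarized. CCCP as positive control.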
# Mus musculus = experiment: Antitumor activity against anesthetized BBN-induced bladder tumor mouse model assessed as increase in cleaved caspase 3 level in dysplasia region at 1500 uM administered via intravesical instillation treated for 1 hr administered as 2 doses at 24 hrs interval and measured at 24 hrs after final treatment by hematoxylin and eosin staining based immunohistochemical analysis; assay type: functional, organism-based
# RT-112 [9] = experiment: Induction of apoptosis in human RT112 cells assessed as increase in PARP cleavage at 500 uM incubated for 1 hr measured at 24 hrs after treatment by Western blot analysis; assay type: functional, cell-based
# How it was run: (§3)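 RT112 seeded 300,000/well; after 24 h, 250 or 500 μM or vehicle. Cells plus floating debris harvested immediately or 24 h after treatment, lysed in RIPA with protease inhibitors. About 30 μg protein heated 10 min at 95 °C with DTT, run on SDS-PAGE. Immunoblotted for PARP and caspase 9, Ran as loading control, ECL detection.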
# RT-112 [10] = experiment: Induction of apoptosis in human RT112 cells assessed as caspase 9 cleavage at 250 to 500 uM incubated for 1 hr and measured at 24 hrs after treatment by Western blot analysis; assay type: functional, cell-based; how it was run: as §3
# RT-112 [11] = experiment: Induction of mitochondrial membrane depolarization in human RT112 cells at 200 uM measured after 2 to 4 hrs by JC-1 staining based confocal microscopy; assay type: functional, cell-based; how it was run: as §2
compound,measurement,setting,value
[Br-].[Br-].c1ccc([P+](CCCc2n(Cc3ccc4ccccc4c3)c3ccccc3[n+]2Cc2ccc3ccccc3c2)(c2ccccc2)c2ccccc2)cc1,growth inhibition (GI),RT-4 [1],Tde
same,growth inhibition (GI),RT-4 [2],Active
same,growth inhibition (GI),RT-112 [3],Active
same,inhibition of growth at 500 µM,RT-112 [4],100%
same,growth inhibition (GI),RT-112 [5],Active
same,GI50,RT-112 [6],200 µM
same,inhibition of growth at 1000 µM,RT-4 [7],100%
same,growth at 10 µM,EKVX,59.4%
same,growth at 10 µM,NCI-H23,44%
same,growth at 10 µM,SW-620,35.2%
same,growth at 10 µM,SNB-75,91%
same,growth at 10 µM,MDA-MB-435,25.2%
same,growth at 10 µM,SK-MEL-2,100%
same,growth at 10 µM,UACC-257,84%
same,growth at 10 µM,OVCAR-3,75.8%
same,growth at 10 µM,SK-OV-3,84.5%
same,growth at 10 µM,786-0,70.8%
same,growth at 10 µM,ACHN,81.4%
same,growth at 10 µM,SN12C,55%
same,growth at 10 µM,MCF7,73.9%
same,growth at 10 µM,BT-549,68.1%
same,growth at 10 µM,T47D,56.9%
same,growth at 10 µM,MDA-MB-468,34.5%
same,inhibition,UMUC3,Active
same,Activity,RT-112 [8],inactive
same,Activity,Mus musculus,Active
same,Activity,RT-112 [9],Active
same,Activity,RT-112 [10],inactive
same,Activity,RT-112 [11],Active
